Assay outcomes from PubChem.
An excerpt weighted towards active compounds, which were near 2.6% of everything screened.
CHT block = human CHT choline transport inhibition; Q9GZV3; CHT-expressing cells, membrane potential dye, choline response; active compounds read low; B-score at 10 µM; 0.86% of 310,000 active; AID 488975;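 active = B-score over 3 SD under the library average, and starting fluorescence ratio not unusually high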;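 also: choline stimulus applied at its EC90 after an EC20 pre-addition; B-score computed on integrated fluorescence ratio after choline addition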
Target sequence (Q9GZV3 whole entry, looked up): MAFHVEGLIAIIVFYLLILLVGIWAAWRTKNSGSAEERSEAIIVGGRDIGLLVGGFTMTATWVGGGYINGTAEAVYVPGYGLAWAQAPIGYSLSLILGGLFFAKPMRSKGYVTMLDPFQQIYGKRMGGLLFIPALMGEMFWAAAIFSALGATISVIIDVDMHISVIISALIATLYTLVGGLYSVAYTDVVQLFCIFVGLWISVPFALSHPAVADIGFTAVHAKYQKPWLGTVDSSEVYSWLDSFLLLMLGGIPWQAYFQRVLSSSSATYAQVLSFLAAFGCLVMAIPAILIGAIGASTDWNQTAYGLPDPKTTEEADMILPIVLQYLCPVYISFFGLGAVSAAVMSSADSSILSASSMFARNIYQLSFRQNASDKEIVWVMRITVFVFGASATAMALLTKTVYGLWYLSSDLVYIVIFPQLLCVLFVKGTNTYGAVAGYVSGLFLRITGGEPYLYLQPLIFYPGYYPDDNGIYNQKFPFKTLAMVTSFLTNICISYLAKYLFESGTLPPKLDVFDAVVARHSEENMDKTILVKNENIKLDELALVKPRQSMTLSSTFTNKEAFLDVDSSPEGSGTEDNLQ
T cruzi inh = blocks replication of Trypanosoma cruzi; T. cruzi beta-gal in NIH3T3, luminescence, 90 h; inhibition, % (concentration not given with the values); 1.4% of 300,000 active; AID 1885;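 active = mean inhibition across valid replicates above about 55%, limit read from the data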;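 also: signal also drops with host cell toxicity which is not excluded here; 0% = plate median of DMSO wells and 100% = zero luminescence signal; higher percent means less beta-gal luminescence so fewer parasites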
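Incubation – ≥90 h infection period, 3 h prior cell attachment · System – NIH/3T3 fibroblasts plus reporter T. cruzi · Doses – compound pinned at 50 nL/well, DMSO · Read-out basis – percent inhibition of parasite-derived β-gal signal · Signal – luminescent β-galactosidase signal after 60 min lysis · Also added – 5000 T. cruzi trypomastigotes/well · Medium – Low-serum DMEM with 2% FBS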
PolyA inhibitor = inhibitors of polyadenylation in S. cerevisiae. S. cerevisiae SKY197-pL101 polyadenylation reporter, beta-gal luminescence; efflux-impaired pdr1/pdr3 knockout yeast; score 100 = 6 SD above DMSO. activity score, % at 12 µM. 0.02% of 300,000 active;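 active = lowest replicate activity score at least 50, where 100 means six control SD above control mean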;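 also: yeast exposed to compound for 9 h at 30 °C; higher score means more reporter readthrough which indicates perturbed polyadenylation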
CHT allo act = allosterically activates the human high affinity choline transporter | B-score at 10 µM | Q9GZV3 | CHT-expressing cells, membrane potential dye, choline EC20; active compounds read high; LV-AA mutant CHT in HEK293 cells | 0.49% of 310,000 active;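 active = initial fluorescence not abnormally high and integrated response B-score, plate-corrected, over 3 SD above library mean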
CHT act confirm = human CHT activation, confirmatory screen. activation, % at 10 µM. shares compounds with CHT allo act. 91% of 2,500 active. CHT-expressing cells, membrane potential dye fluorescence (FDSS); % of choline EC20–EC90 response window; HEK293 expressing CHT LV-AA mutant; choline added at its EC20;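 active = primary screen active, with duplicate mean activation above negative control mean plus 3 SD, cut at about 11% in these data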
HEK293 MP dye = activity in parental HEK293 cells lacking CHT; shares compounds with CHT allo act; 62% of 2,500 active; ratio readout change at 10 µM, hits read low; membrane potential dye fluorescence (FDSS); measured after EC20 choline addition;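 active = duplicate-averaged ratio beyond 3 SD from buffer wells, up or down, though filed actives are nearly all decreases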
* marks the source's active call; other numbers are inactive results; i = inactive; ? = inconclusive; . = no result given.

SMILES | CHT block | T cruzi inh | PolyA inhibitor | CHT allo act | CHT act confirm | HEK293 MP dye
O=C(O)C1NCCc2ccccc21 (stereo not given) | i | 19 | -3 | i | 8 | i
O=C(NCCC(=O)N1CCC2(CC1)NCCc1[nH]cnc12)c1ccc(F)c(F)c1 | i | -9 | 2 | i | . | .
COc1ccc(C(C)=O)cc1CSc1nncn1C | i | -5 | 32 | i | . | .
COc1ccc(N2CCc3c(C)nc4c(OC)cccc4c32)cc1 | i | 20 | 7 | i | 33* | -56*
O=C(Nc1cccc2ncccc12)c1cc([N+](=O)[O-])ccc1Cl | i | -8 | 4 | i | . | .
CC1Cc2ccccc2N1Cc1cccc([N+](=O)[O-])c1 (stereo not given) | i | 10 | -13 | i | . | .
Cc1ccc2nc(-c3cccnc3)c(NC3CCCCC3)n2c1 | i | 16 | 0 | i | . | .
COc1ccccc1C(CNc1ncnc2sc(C)c(C)c12)N(C)C (stereo not given) | i | 12 | -1 | i | 54* | -52*
CCC(N=c1cc(-c2ccc(OC)cc2)oc2ccc(C)cc12)C(=O)O (stereo not given) | i | 2 | -12 | i | 32* | -27*
CC(=O)NC(Cc1ccc(C)cc1)C(=O)NC1CCN(S(=O)(=O)c2ccccc2)CC1 (stereo not given) | i | 1 | -1 | i | . | .
c1ccc2c(SCc3cn4ccccc4n3)nncc2c1 | i | 12 | -2 | 7.7* | 39* | -37*
CCn1c(SCc2nc3ccccc3s2)nnc1-c1cccs1 | i | 6 | -17 | i | . | .
CC(=O)Nc1ccc(S(=O)(=O)N2CCC(C(=O)N[C@@H](C)C(=O)NC3CCCC3)CC2)cc1 | i | -7 | ? | i | . | .
O=C(CN1C(=O)CCC1=O)Nc1nc(-c2nc3ccccc3s2)cs1 | i | -2 | 7 | i | 18* | i
Cc1cc(NC(=O)CCC(=O)N(Cc2ccco2)C2(C(=O)NC3CCCCC3)CCCC(C)C2)no1 (stereo not given) | i | 7 | 6 | i | 19* | i
Cn1c(-c2ccc3ccccc3n2)nc2cnccc21 | i | -16 | 4 | i | 45* | -40*
CC(C)(C)C(=O)Nc1ccccc1N1CCN(C(=O)c2ccc(Cl)cc2)CC1 | i | 16 | -1 | i | . | .
CC(=O)c1ccc(NC(=S)Nc2ccc3[nH]c(=O)[nH]c3c2)cc1 | i | -13 | 8 | i | . | .
O=C(c1ccccc1-c1ccccc1)N1CCN(c2ccccn2)CC1 | i | -35 | 33 | i | 38* | i
CCCCCNc1nc(NCCCO)c(C#N)c2c1CN(C)CC2 | i | 16 | -12 | i | 32* | -29*
CCOC(=O)c1nc2cc3n(c(CC(C)C)c-2c1C)CC(C)=C3C | i | 28 | 10 | i | 44* | -40*
CCCc1ccc(C2=Nn3c(nnc3C(C)C)SC2)cc1 | i | 21 | 2 | i | . | .
c1ccc(-c2cn(-c3ccccc3)c3[n+]2CCS3)cc1 | i | 68* | 13 | 6.8* | 56* | -34*
CCCCN(CCCNC(=O)C1CCN(C(=O)c2cc3sccc3n2C)CC1)Cc1ccccc1 | i | 45 | -15 | 10* | 60* | -29*
O=C(CN(C(=O)CNC(=O)c1ccco1)c1ccc(Cl)c(Cl)c1)NC1CCCCC1 | i | 6 | 5 | 6.9* | 39* | i
SMILES | CHT block | T cruzi inh | PolyA inhibitor | CHT allo act | CHT act confirm | HEK293 MP dye
CN(C(=O)c1ccc(OC2CCN(Cc3ccccn3)CC2)cc1)C1CCCCC1 | i | 23 | -11 | i | . | .
CCOC(=O)C1=C(N)OC2=C(C(=O)CC(C)(C)C2)C1c1ccc(CC)s1 (stereo not given) | i | -3 | -17 | 7.6* | 21* | i
Cc1sc(NC(=O)C2=COCCO2)c(C(N)=O)c1C | i | -10 | 5 | i | . | .
CC(=O)N1CCc2cc(S(=O)(=O)N3CCCCCC3)ccc21 | i | -4 | -10 | i | . | .
CCC(=O)Nc1cc2c3c(c1)CCC(=O)N3CCC2 | i | -8 | 6 | i | . | .
CCCCCCn1c(-c2cccs2)n[nH]c1=S | i | 0 | -20 | i | . | .
CCOCCCn1c(=NC(C)=O)c(C(=O)OCC)cc2c(=O)n3ccccc3nc21 | i | 10 | -6 | i | 17* | -42*
Oc1[nH]c2ccccc2c1N=NC(=S)NCC1CCCO1 (stereo not given) | i | -20 | -6 | i | . | .
CC(=O)c1cc(C#N)c(NCCCN(C)C)nc1C | i | 31 | -4 | i | 54* | -32*
CCOc1cc(NC(=O)c2ccco2)c(OCC)cc1NC(=O)c1ccco1 | i | 6 | -14 | 11* | 21* | i
CS(=O)(=O)N(CC(=O)NCCSCc1ccccc1Cl)c1ccc(F)cc1 | i | 0 | -12 | i | . | .
Cc1noc(C)c1-c1ccc2nc[nH]c(=O)c2c1 | i | 7 | 16 | i | . | .
CCCCCn1c(SCCN2CCOCC2)nc2c1c(=O)[nH]c(=O)n2C | i | 11 | 6 | i | 39* | -37*
CCOC(=O)C1(Cc2ccccc2C(F)(F)F)CCN(Cc2ccon2)CC1 | i | 13 | 4 | 7* | 20* | i
Cc1c(C)n(Cc2ccccc2)c2ncnc(NCCCN(C)C)c12 | i | 5 | 19 | i | 26* | -39*
COc1cccc(C2NC(=O)NC(C)=C2C(=O)OCC2CCCCC2)c1 (stereo not given) | i | 6 | -6 | i | . | .
CCN(C(=O)c1cc2c(=O)[nH]c3ccc(C)cc3c2s1)c1ccccc1F | i | 40 | 0 | i | . | .
O=C(C1CC(=O)N(C2CCCCC2)C1)N1CCN(c2cccc(C(F)(F)F)c2)CC1 (stereo not given) | i | -3 | 15 | i | . | .
O=C1CCC(C(=O)N2CCCCO2)CN1Cc1cccc(F)c1 (stereo not given) | i | -16 | -15 | i | . | .
Cc1cc[n+](CC(=O)c2ccccc2)c2ccccc12 | i | 15 | 6 | 6.6* | 34* | -36*
Cc1cc(=O)oc2c(C)c(OCC(=O)NC3CC(C)(C)NC(C)(C)C3)ccc12 | i | -13 | 1 | 8.2* | 47* | -54*
COc1ccc(CC(=O)OCC(=O)NCc2ccco2)cc1 | i | -9 | 1 | 7* | -6 | i
CN1CCN(Cc2nc3ccccc3c(=O)n2Cc2nc(-c3ccccc3F)cs2)CC1 | i | 24 | 15 | 8.2* | 30* | i
COC1=C(Nc2ccc(C)cc2)C(=O)c2ccccc2C1=O | i | -7 | -34 | i | . | .
COc1ccccc1NC(=O)CNC(c1ccccc1)c1ccccc1 | i | 22 | -2 | 7.5* | 44* | i
